Results reported in ChEMBL document CHEMBL4261538, “Synthesis and molecular docking studies of xanthone attached amino acids as potential antimicrobial and anti-inflammatory agents” (Medchemcomm, 2017).
Values after ≈ are worked out from the molar mass of the structure shown. Active and inactive are the calls of the source. The calls are words filed in the database; no cut-off is given here.

What was measured:
[1] = system: Escherichia coli; experiment: Antibacterial activity against Escherichia coli at 25 ug/ml incubated for 24 hrs by agar well diffusion method; type: functional; details: read-out: DIZ
How it was run: (§1)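 Bacteria grown in nutrient broth at 37 °C for 24 h, then subcultured at room temperature. Compounds dissolved in DMSO at 5 mg mL⁻¹ and 5–20 µL added to 6 mm wells, giving 25, 50, 75, 100 µg per well. Gentamicin was the positive control and DMSO the negative control. Plates held at 37 °C for 24 h, then inhibition zone diameter (mm) measured. Values are means of three determinations.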

[2] = system: Candida albicans; experiment: Antifungal activity against Candida albicans at 25 ug/ml incubated for 48 hrs by agar well diffusion method; type: functional; details: read-out: DIZ
How it was run: (§2)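 Compounds dissolved in DMSO at 5 mg mL⁻¹ and 5–20 µL added to 6 mm wells, giving 25, 50, 75, 100 µg per well. Bavistin was the positive control and DMSO the negative control. Plates incubated at 28 °C for 48 h, then inhibition zone diameter (mm) measured. Values are means of three determinations.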

[3] = system: Bacillus subtilis; experiment: Antibacterial activity against Bacillus subtilis at 75 ug/ml incubated for 24 hrs by agar well diffusion method; type: functional; details: read-out: DIZ; how it was run: as §1
[4] = system: Escherichia coli; experiment: Antibacterial activity against Escherichia coli at 75 ug/ml incubated for 24 hrs by agar well diffusion method; type: functional; details: read-out: DIZ; how it was run: as §1
[5] = system: Staphylococcus aureus; experiment: Antibacterial activity against Staphylococcus aureus at 50 ug/ml incubated for 24 hrs by agar well diffusion method; type: functional; details: read-out: DIZ; how it was run: as §1
[6] = system: Staphylococcus aureus; experiment: Antibacterial activity against Staphylococcus aureus at 25 ug/ml incubated for 24 hrs by agar well diffusion method; type: functional; details: read-out: DIZ; how it was run: as §1
[7] = system: Klebsiella pneumoniae; experiment: Antibacterial activity against Klebsiella pneumoniae at 25 ug/ml incubated for 24 hrs by agar well diffusion method; type: functional; details: read-out: DIZ; how it was run: as §1
[8] = system: Bacillus subtilis; experiment: Antibacterial activity against Bacillus subtilis at 25 ug/ml incubated for 24 hrs by agar well diffusion method; type: functional; details: for zone of inhibition at 25 µg/mL: read-out: DIZ; how it was run: as §1
[9] = system: Fusarium oxysporum; experiment: Antifungal activity against Fusarium oxysporum at 25 ug/ml incubated for 48 hrs by agar well diffusion method; type: functional; details: read-out: DIZ; how it was run: as §2
[10] = system: Bacillus subtilis; experiment: Antibacterial activity against Bacillus subtilis at 50 ug/ml incubated for 24 hrs by agar well diffusion method; type: functional; details: for zone of inhibition at 50 µg/mL: read-out: DIZ; how it was run: as §1
[11] = system: Candida albicans; experiment: Antifungal activity against Candida albicans at 75 ug/ml incubated for 48 hrs by agar well diffusion method; type: functional; details: read-out: DIZ; how it was run: as §2
[12] = system: Escherichia coli; experiment: Antibacterial activity against Escherichia coli at 50 ug/ml incubated for 24 hrs by agar well diffusion method; type: functional; details: read-out: DIZ; how it was run: as §1
[13] = system: Fusarium oxysporum; experiment: Antifungal activity against Fusarium oxysporum at 100 ug/ml incubated for 48 hrs by agar well diffusion method; type: functional; details: read-out: DIZ; how it was run: as §2
[14] = system: Aspergillus niger; experiment: Antifungal activity against Aspergillus niger at 75 ug/ml incubated for 48 hrs by agar well diffusion method; type: functional; details: read-out: DIZ; how it was run: as §2
[15] = system: Fusarium oxysporum; experiment: Antifungal activity against Fusarium oxysporum at 75 ug/ml incubated for 48 hrs by agar well diffusion method; type: functional; details: read-out: DIZ; how it was run: as §2
[16] = system: Aspergillus niger; experiment: Antifungal activity against Aspergillus niger at 25 ug/ml incubated for 48 hrs by agar well diffusion method; type: functional; details: for zone of inhibition at 25 µg/mL: read-out: DIZ; how it was run: as §2
[17] = system: Klebsiella pneumoniae; experiment: Antibacterial activity against Klebsiella pneumoniae at 100 ug/ml incubated for 24 hrs by agar well diffusion method; type: functional; details: read-out: DIZ; how it was run: as §1
[18] = system: Staphylococcus aureus; experiment: Antibacterial activity against Staphylococcus aureus at 100 ug/ml incubated for 24 hrs by agar well diffusion method; type: functional; details: read-out: DIZ; how it was run: as §1
[19] = system: Candida albicans; experiment: Antifungal activity against Candida albicans at 100 ug/ml incubated for 48 hrs by agar well diffusion method; type: functional; details: read-out: DIZ; how it was run: as §2
[20] = system: Klebsiella pneumoniae; experiment: Antibacterial activity against Klebsiella pneumoniae at 75 ug/ml incubated for 24 hrs by agar well diffusion method; type: functional; details: read-out: DIZ; how it was run: as §1
[21] = system: Escherichia coli; experiment: Antibacterial activity against Escherichia coli at 100 ug/ml incubated for 24 hrs by agar well diffusion method; type: functional; details: read-out: DIZ; how it was run: as §1
[22] = system: Aspergillus niger; experiment: Antifungal activity against Aspergillus niger at 50 ug/ml incubated for 48 hrs by agar well diffusion method; type: functional; details: for zone of inhibition at 50 µg/mL: read-out: DIZ; how it was run: as §2
[23] = system: Staphylococcus aureus; experiment: Antibacterial activity against Staphylococcus aureus at 75 ug/ml incubated for 24 hrs by agar well diffusion method; type: functional; details: read-out: DIZ; how it was run: as §1
[24] = system: Erythrocyte; experiment: Anti-inflammatory activity in human RBC assessed as inhibition of hypotonic solution-induced hemolysis after 10 mins by spectrophotometric method; type: functional, cell-based
How it was run: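 Human blood (heparinized) washed with 0.9% saline, packed cells made into a 40% v/v stock in isotonic phosphate buffer (154 mM NaCl, 10 mM sodium phosphate, pH 7.4). Stock RBC mixed with hypotonic buffer (50 mM NaCl, 10 mM phosphate, pH 7.4) plus sample at 20–100 µg mL⁻¹.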

[25] = system: Candida albicans; experiment: Antifungal activity against Candida albicans at 50 ug/ml incubated for 48 hrs by agar well diffusion method; type: functional; details: read-out: DIZ; how it was run: as §2
[26] = system: Klebsiella pneumoniae; experiment: Antibacterial activity against Klebsiella pneumoniae at 50 ug/ml incubated for 24 hrs by agar well diffusion method; type: functional; details: read-out: DIZ; how it was run: as §1
[27] = system: Bacillus subtilis; experiment: Antibacterial activity against Bacillus subtilis at 100 ug/ml incubated for 24 hrs by agar well diffusion method; type: functional; details: read-out: DIZ; how it was run: as §1
[28] = system: Aspergillus niger; experiment: Antifungal activity against Aspergillus niger at 100 ug/ml incubated for 48 hrs by agar well diffusion method; type: functional; details: read-out: DIZ; how it was run: as §2
[29] = system: Fusarium oxysporum; experiment: Antifungal activity against Fusarium oxysporum at 50 ug/ml incubated for 48 hrs by agar well diffusion method; type: functional; details: read-out: DIZ; how it was run: as §2

| SMILES | zone of inhibition at 25 µg/mL [2] [mm] | zone of inhibition at 75 µg/mL [3] [mm] | zone of inhibition at 50 µg/mL [5] [mm] | zone of inhibition at 25 µg/mL [6] [mm] | zone of inhibition at 25 µg/mL [7] [mm] | zone of inhibition at 25 µg/mL [9] [mm] | zone of inhibition at 75 µg/mL [11] [mm] | zone of inhibition at 100 µg/mL [13] [mm] | zone of inhibition at 75 µg/mL [14] [mm] | zone of inhibition at 75 µg/mL [15] [mm] | zone of inhibition at 100 µg/mL [17] [mm] | zone of inhibition at 100 µg/mL [18] [mm] | zone of inhibition at 100 µg/mL [19] [mm] | zone of inhibition at 75 µg/mL [20] [mm] | zone of inhibition at 75 µg/mL [23] [mm] | zone of inhibition at 50 µg/mL [25] [mm] | zone of inhibition at 50 µg/mL [26] [mm] | zone of inhibition at 100 µg/mL [27] [mm] | zone of inhibition at 100 µg/mL [28] [mm] | zone of inhibition at 50 µg/mL [29] [mm] | other results |
| --- | --- | --- | --- | --- | --- | --- | --- | --- | --- | --- | --- | --- | --- | --- | --- | --- | --- | --- | --- | --- | --- |
| CC(C)(C)OC(=O)NCC(=O)Oc1ccc2c(=O)c3ccccc3oc2c1 | 7 | 16 | 12 | 7 | 16 | 4 | 14 | 15 | 12 | 13 | 23 | 22 | 16 | 17 | 16 | 10 | 12 | 20 | 15 | 9 | zone of inhibition at 25 µg/mL [1]: 7 mm; zone of inhibition at 75 µg/mL [4]: 16 mm; zone of inhibition at 25 µg/mL [8]: 6 mm; zone of inhibition at 50 µg/mL [10]: 12 mm; zone of inhibition at 50 µg/mL [12]: 3 mm; zone of inhibition at 25 µg/mL [16]: 5 mm; zone of inhibition at 100 µg/mL [21]: 21 mm; zone of inhibition at 50 µg/mL [22]: 9 mm; IC50 [24]: 66 µg/mL (≈ 179 µM) |
| N[C@@H](Cc1ccc(O)cc1)C(=O)O [TYROSINE] | 4 | 9 | 8 | 4 | 4 | 3 | 13 | 14 | 7 | 12 | 15 | 17 | 15 | 11 | 12 | 8 | 7 | 12 | 11 | 7 | diameter of the inhibition zone (DIZ) [8]: inactive; diameter of the inhibition zone (DIZ) [10]: inactive; diameter of the inhibition zone (DIZ) [16]: inactive; diameter of the inhibition zone (DIZ) [22]: inactive |
| N[C@@H](Cc1c[nH]c2ccccc12)C(=O)O [TRYPTOPHAN] | 5 | 12 | 9 | 6 | 6 | 4 | 13 | 11 | 11 | 9 | 17 | 19 | 16 | 13 | 13 | 9 | 10 | 15 | 14 | 7 | zone of inhibition at 25 µg/mL [1]: 6 mm; zone of inhibition at 75 µg/mL [4]: 14 mm; zone of inhibition at 25 µg/mL [8]: 4 mm; zone of inhibition at 50 µg/mL [10]: 8 mm; zone of inhibition at 50 µg/mL [12]: 9 mm; zone of inhibition at 25 µg/mL [16]: 4 mm; zone of inhibition at 100 µg/mL [21]: 17 mm; zone of inhibition at 50 µg/mL [22]: 7 mm |
